Structures are written as SMILES. Positions of bridges follow the written chain, without caps; N, C: chain ends. Residues, ends and D or L forms follow the SMILES beside them.

Assay [1] has as its target Sodium channel protein type 9 subunit alpha (Homo sapiens, UniProt Q15858). Nature of the assay: Inhibition of human Nav1.7 expressed in HEK293 cells assessed as inward peak current by ion-works quattro patch clamp electrophysiology method. The format is cell-based. (In general: In patch-clamp work, channel activity is measured electrically.)
For assay [2], the target named is Sodium channel protein type 5 subunit alpha (Homo sapiens, UniProt Q14524). As to the kind of experiment: Inhibition of human Nav1.5 expressed in HEK293 cells assessed as inward peak current by ion-works quattro patch clamp electrophysiology method. The format is cell-based. A digest of the protocol:
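Stable HEK293 line expressing human NaV1.5, recorded by population patch clamp on the IonWorks Quattro.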

Chain of Sodium channel protein type 9 subunit alpha (Q15858 whole entry): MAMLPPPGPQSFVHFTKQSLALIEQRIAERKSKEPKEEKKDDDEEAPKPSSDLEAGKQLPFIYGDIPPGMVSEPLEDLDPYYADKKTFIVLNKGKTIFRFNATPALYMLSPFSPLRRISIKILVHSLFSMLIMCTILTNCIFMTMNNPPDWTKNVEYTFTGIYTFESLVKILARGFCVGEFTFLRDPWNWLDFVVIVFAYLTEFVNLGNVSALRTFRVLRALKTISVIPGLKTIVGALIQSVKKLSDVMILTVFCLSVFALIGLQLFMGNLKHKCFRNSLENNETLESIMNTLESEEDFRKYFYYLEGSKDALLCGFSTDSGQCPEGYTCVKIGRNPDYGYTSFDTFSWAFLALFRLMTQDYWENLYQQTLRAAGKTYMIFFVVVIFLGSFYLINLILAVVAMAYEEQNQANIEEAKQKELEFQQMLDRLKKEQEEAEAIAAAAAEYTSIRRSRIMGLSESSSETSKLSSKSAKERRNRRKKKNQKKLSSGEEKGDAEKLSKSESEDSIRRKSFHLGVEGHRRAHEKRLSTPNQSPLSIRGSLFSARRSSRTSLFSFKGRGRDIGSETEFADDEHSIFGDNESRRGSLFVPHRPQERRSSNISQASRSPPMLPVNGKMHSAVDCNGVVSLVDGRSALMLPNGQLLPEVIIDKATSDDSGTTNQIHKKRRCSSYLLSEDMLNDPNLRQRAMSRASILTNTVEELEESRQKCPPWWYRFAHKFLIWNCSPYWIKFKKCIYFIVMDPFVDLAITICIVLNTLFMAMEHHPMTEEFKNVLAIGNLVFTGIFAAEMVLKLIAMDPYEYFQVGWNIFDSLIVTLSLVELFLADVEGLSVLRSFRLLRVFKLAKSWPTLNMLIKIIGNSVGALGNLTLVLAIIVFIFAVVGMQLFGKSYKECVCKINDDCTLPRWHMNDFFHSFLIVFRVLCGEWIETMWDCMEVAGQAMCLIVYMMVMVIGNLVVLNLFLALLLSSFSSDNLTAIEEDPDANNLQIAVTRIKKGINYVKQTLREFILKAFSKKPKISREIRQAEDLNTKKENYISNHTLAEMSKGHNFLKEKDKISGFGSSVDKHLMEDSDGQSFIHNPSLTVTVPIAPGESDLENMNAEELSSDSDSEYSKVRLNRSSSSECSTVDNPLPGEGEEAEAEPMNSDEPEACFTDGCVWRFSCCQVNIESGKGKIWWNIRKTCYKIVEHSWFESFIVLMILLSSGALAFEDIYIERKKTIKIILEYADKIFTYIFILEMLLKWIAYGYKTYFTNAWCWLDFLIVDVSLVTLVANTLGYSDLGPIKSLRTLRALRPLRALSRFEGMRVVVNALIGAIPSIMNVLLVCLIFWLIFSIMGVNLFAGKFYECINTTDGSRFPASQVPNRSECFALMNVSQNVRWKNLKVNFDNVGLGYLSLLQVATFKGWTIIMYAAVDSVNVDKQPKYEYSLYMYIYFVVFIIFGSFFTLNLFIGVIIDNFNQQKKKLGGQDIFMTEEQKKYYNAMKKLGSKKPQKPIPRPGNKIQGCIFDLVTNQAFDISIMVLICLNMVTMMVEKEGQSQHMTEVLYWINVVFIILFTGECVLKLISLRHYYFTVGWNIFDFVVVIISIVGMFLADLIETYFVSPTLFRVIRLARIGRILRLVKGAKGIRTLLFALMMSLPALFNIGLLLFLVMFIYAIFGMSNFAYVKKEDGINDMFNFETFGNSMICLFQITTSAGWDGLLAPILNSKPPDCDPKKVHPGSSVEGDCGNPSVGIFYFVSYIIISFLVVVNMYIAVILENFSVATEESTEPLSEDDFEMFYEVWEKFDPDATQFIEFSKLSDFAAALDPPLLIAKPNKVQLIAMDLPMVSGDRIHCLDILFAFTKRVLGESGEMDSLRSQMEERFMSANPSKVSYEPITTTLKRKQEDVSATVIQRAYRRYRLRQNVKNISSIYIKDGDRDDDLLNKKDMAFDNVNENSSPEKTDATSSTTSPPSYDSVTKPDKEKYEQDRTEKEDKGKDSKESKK
Chain of Sodium channel protein type 5 subunit alpha (Q14524 whole entry): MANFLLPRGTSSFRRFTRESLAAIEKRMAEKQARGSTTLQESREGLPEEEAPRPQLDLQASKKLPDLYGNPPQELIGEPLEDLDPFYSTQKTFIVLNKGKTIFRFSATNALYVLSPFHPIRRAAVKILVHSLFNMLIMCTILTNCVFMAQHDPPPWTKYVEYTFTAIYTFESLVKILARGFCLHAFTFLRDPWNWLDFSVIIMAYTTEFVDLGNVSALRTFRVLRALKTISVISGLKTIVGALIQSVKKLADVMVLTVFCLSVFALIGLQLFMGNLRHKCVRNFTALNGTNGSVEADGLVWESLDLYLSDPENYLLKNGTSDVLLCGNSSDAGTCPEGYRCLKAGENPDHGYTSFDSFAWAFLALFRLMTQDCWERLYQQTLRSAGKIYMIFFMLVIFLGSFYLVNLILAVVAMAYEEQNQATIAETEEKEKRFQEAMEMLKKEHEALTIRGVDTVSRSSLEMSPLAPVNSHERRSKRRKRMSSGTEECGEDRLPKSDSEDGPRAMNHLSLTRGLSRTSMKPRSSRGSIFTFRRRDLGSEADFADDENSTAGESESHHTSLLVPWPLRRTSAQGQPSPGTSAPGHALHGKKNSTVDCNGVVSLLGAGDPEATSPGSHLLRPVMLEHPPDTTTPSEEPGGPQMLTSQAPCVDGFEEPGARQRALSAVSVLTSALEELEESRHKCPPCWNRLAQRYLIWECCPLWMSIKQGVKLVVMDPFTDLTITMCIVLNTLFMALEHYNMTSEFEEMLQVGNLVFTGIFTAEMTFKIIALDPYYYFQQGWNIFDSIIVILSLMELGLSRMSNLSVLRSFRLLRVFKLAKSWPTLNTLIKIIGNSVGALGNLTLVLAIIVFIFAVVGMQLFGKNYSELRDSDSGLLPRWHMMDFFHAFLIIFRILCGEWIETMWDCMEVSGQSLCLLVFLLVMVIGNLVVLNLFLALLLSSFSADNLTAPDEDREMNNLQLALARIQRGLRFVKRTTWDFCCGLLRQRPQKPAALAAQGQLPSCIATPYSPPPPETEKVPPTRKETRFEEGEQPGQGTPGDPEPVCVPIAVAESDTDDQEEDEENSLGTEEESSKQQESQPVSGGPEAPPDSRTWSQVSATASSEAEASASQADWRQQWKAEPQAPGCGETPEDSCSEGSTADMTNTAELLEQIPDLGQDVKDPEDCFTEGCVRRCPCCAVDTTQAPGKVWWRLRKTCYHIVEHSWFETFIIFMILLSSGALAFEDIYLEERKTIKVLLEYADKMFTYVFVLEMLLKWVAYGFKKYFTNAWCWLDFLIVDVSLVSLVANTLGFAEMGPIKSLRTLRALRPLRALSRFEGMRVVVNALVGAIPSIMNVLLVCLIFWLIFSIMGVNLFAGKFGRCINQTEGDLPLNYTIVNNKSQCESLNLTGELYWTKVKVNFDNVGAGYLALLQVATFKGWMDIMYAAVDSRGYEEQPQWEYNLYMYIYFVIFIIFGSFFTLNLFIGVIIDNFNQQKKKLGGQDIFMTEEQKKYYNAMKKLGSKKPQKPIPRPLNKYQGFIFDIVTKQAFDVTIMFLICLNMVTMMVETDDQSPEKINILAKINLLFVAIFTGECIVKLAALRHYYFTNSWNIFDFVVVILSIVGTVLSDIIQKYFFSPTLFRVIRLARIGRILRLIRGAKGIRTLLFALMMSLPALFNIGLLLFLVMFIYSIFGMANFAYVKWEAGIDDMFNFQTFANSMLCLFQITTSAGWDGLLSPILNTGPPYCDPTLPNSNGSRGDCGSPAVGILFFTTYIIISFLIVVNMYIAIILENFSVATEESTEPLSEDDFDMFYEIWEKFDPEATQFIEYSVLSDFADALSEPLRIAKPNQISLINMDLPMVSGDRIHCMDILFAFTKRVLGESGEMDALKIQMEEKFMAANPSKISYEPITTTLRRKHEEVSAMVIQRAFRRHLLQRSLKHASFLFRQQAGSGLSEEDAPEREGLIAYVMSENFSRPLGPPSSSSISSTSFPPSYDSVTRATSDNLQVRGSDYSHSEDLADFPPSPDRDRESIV

By IC50 is commonly meant the concentration that inhibits the measured activity by half. Regarding `CC[C@H](C)[C@@H]1NC(=O)[C@@H]2CSSC[C@@H]3NC(=O)[C@H](C(C)C)NC(=O)[C@H](CC(C)C)NC(=O)[C@H](CC(N)=O)NC(=O)[C@@H]4CCCN4C(=O)[C@H](CCCNC(=N)N)NC(=O)[C@H](CSSC[C@H](NC(=O)[C@@H](N)CC(=O)O)C(=O)N[C@@H](CC(C)C)C(=O)NCC(=O)N[C@@H](Cc4ccccc4)C(=O)N[C@@H](CCSC)C(=O)N[C@@H](CCCNC(=N)N)C(=O)N[C@@H](CCCCN)C(=O)N2)NC(=O)[C@H](CSSC[C@@H](C(=O)N[C@@H](CCCCN)C(=O)N[C@@H](Cc2ccc(O)cc2)C(=O)N[C@H](C(=O)N[C@@H](Cc2ccccc2)C(N)=O)C(C)C)NC(=O)[C@H](Cc2c[nH]c4ccccc24)NC(=O)[C@H](CCCCN)NC(=O)[C@H](Cc2cnc[nH]2)NC(=O)[C@H]([C@@H](C)O)NC(=O)[C@H](CCCNC(=N)N)NC(=O)[C@H](CCC(=O)O)NC3=O)NC(=O)[C@H](CCCCN)NC(=O)[C@H](CC(=O)O)NC(=O)[C@H](CC(N)=O)NC(=O)[C@H](CC(=O)O)NC(=O)[C@@H]2CCCN2C1=O` (H-DCLGFMRKCIPDNDKCCRPNLVCERTHKWCKYVF-NH2; disulfide 2-17, 9-23, 16-30), the IC50 in assay [1] and in assay [2] was above 5 µM each time.

For the molecule `CC[C@H](C)[C@@H]1NC(=O)[C@@H]2CSSC[C@@H]3NC(=O)[C@H](C(C)C)NC(=O)[C@H](CC(C)C)NC(=O)[C@H](CC(N)=O)NC(=O)[C@@H]4CCCN4C(=O)[C@H](CCCNC(=N)N)NC(=O)[C@H](CSSC[C@H](NC(=O)[C@@H](N)CC(=O)O)C(=O)N[C@@H](CC(C)C)C(=O)NCC(=O)N[C@@H](Cc4ccccc4)C(=O)N[C@@H](CCCCN)C(=O)N[C@@H](CCCNC(=N)N)C(=O)N[C@@H](CCCCN)C(=O)N2)NC(=O)[C@H](CSSC[C@@H](C(=O)N[C@@H](CCCCN)C(=O)N[C@@H](Cc2ccc(O)cc2)C(=O)N[C@H](C(=O)N[C@@H](Cc2ccccc2)C(N)=O)C(C)C)NC(=O)[C@H](Cc2c[nH]c4ccccc24)NC(=O)[C@H](CCCCN)NC(=O)[C@H](Cc2cnc[nH]2)NC(=O)[C@H]([C@@H](C)O)NC(=O)[C@H](CCCNC(=N)N)NC(=O)[C@H](CO)NC3=O)NC(=O)[C@H](CCCCN)NC(=O)[C@H](CC(=O)O)NC(=O)[C@H](CC(N)=O)NC(=O)[C@H](CC(=O)O)NC(=O)[C@@H]2CCCN2C1=O` (H-DCLGFKRKCIPDNDKCCRPNLVCSRTHKWCKYVF-NH2; disulfide 2-17, 9-23, 16-30), the IC50 in assay [1] and in assay [2] was above 5 µM in each case.

For the molecule `CC[C@H](C)[C@@H]1NC(=O)[C@@H]2CSSC[C@@H]3NC(=O)[C@H](C(C)C)NC(=O)[C@H](CC(C)C)NC(=O)[C@H](CCC(=O)O)NC(=O)[C@@H]4CCCN4C(=O)[C@H](CCCNC(=N)N)NC(=O)[C@H](CSSC[C@H](NC(=O)[C@@H](N)CC(=O)O)C(=O)N[C@@H](CC(C)C)C(=O)NCC(=O)N[C@@H](Cc4ccccc4)C(=O)N[C@@H](CCSC)C(=O)N[C@@H](CCCNC(=N)N)C(=O)N[C@@H](CCCCN)C(=O)N2)NC(=O)[C@H](CSSC[C@@H](C(=O)N[C@@H](CCCCN)C(=O)N[C@@H](Cc2ccc(O)cc2)C(=O)N[C@H](C(=O)N[C@@H](Cc2ccccc2)C(N)=O)C(C)C)NC(=O)[C@H](Cc2c[nH]c4ccccc24)NC(=O)[C@H](CCCCN)NC(=O)[C@H](Cc2cnc[nH]2)NC(=O)[C@H]([C@@H](C)O)NC(=O)[C@H](CCCNC(=N)N)NC(=O)[C@H](CO)NC3=O)NC(=O)[C@H](CCCCN)NC(=O)[C@H](CC(=O)O)NC(=O)[C@H](CC(N)=O)NC(=O)[C@H](CC(=O)O)NC(=O)[C@@H]2CCCN2C1=O` (H-DCLGFMRKCIPDNDKCCRPELVCSRTHKWCKYVF-NH2; disulfide 2-17, 9-23, 16-30), the IC50 was 1.4 µM in assay [1] and above 5 µM in assay [2].

In the case of `CC[C@H](C)[C@@H]1NC(=O)[C@@H]2CSSC[C@@H]3NC(=O)[C@H](C(C)C)NC(=O)[C@H](CC(C)C)NC(=O)[C@H](CC(N)=O)NC(=O)[C@@H]4CCCN4C(=O)[C@H](CCCNC(=N)N)NC(=O)[C@H](CSSC[C@H](NC(=O)[C@@H](N)CC(=O)O)C(=O)N[C@@H](CC(C)C)C(=O)NCC(=O)N[C@@H](Cc4ccccc4)C(=O)N[C@@H](CCSC)C(=O)N[C@@H](CCCNC(=N)N)C(=O)N[C@@H](CCCCN)C(=O)N2)NC(=O)[C@H](CSSC[C@@H](C(=O)N[C@@H](CCCCN)C(=O)N[C@@H](Cc2ccc(O)cc2)C(=O)N[C@H](C(=O)N[C@@H](Cc2ccccc2)C(N)=O)C(C)C)NC(=O)[C@H](Cc2c[nH]c4ccccc24)NC(=O)[C@H](CCCCN)NC(=O)[C@H](Cc2c[nH]cn2)NC(=O)[C@H]([C@@H](C)O)NC(=O)[C@H](CCC(=O)O)NC(=O)[C@H](CO)NC3=O)NC(=O)[C@H](CCCCN)NC(=O)[C@H](CC(=O)O)NC(=O)[C@H](CC(N)=O)NC(=O)[C@H](CC(=O)O)NC(=O)[C@@H]2CCCN2C1=O` (H-DCLGFMRKCIPDNDKCCRPNLVCSETHKWCKYVF-NH2; disulfide 2-17, 9-23, 16-30), the IC50 is 0.72 µM in assay [1] and above 5 µM in assay [2].

Consider `CC[C@H](C)[C@@H]1NC(=O)[C@@H]2CSSC[C@@H]3NC(=O)[C@H](CCCCN)NC(=O)[C@H](CC(C)C)NC(=O)[C@H](CC(N)=O)NC(=O)[C@@H]4CCCN4C(=O)[C@H](CCCNC(=N)N)NC(=O)[C@H](CSSC[C@H](NC(=O)[C@@H](N)CC(=O)O)C(=O)N[C@@H](CC(C)C)C(=O)NCC(=O)N[C@@H](Cc4ccccc4)C(=O)N[C@@H](CCSC)C(=O)N[C@@H](CCCNC(=N)N)C(=O)N[C@@H](CCCCN)C(=O)N2)NC(=O)[C@H](CSSC[C@@H](C(=O)N[C@@H](CCCCN)C(=O)N[C@@H](Cc2ccc(O)cc2)C(=O)N[C@H](C(=O)N[C@@H](Cc2ccccc2)C(N)=O)C(C)C)NC(=O)[C@H](Cc2c[nH]c4ccccc24)NC(=O)[C@H](CCCCN)NC(=O)[C@H](Cc2cnc[nH]2)NC(=O)[C@H]([C@@H](C)O)NC(=O)[C@H](CCCNC(=N)N)NC(=O)[C@H](CO)NC3=O)NC(=O)[C@H](CCCCN)NC(=O)[C@H](CC(=O)O)NC(=O)[C@H](CC(N)=O)NC(=O)[C@H](CC(=O)O)NC(=O)[C@@H]2CCCN2C1=O` (H-DCLGFMRKCIPDNDKCCRPNLKCSRTHKWCKYVF-NH2; disulfide 2-17, 9-23, 16-30), for which the IC50 was 0.2 µM in assay [1] and above 5 µM in assay [2].

Consider `CC[C@H](C)[C@@H]1NC(=O)[C@@H]2CSSC[C@@H]3NC(=O)[C@H](C(C)C)NC(=O)[C@H](CC(C)C)NC(=O)[C@H](CC(N)=O)NC(=O)[C@@H]4CCCN4C(=O)[C@H](CCCNC(=N)N)NC(=O)[C@H](CSSC[C@H](NC(=O)[C@@H](N)CC(=O)O)C(=O)N[C@@H](CC(C)C)C(=O)NCC(=O)N[C@@H](Cc4ccccc4)C(=O)N[C@@H](CCSC)C(=O)N[C@@H](CCCNC(=N)N)C(=O)N[C@@H](CCCCN)C(=O)N2)NC(=O)[C@H](CSSC[C@@H](C(=O)N[C@@H](CCCCN)C(=O)N[C@@H](Cc2ccc(O)cc2)C(=O)N[C@H](C(=O)N[C@@H](Cc2ccccc2)C(N)=O)C(C)C)NC(=O)[C@H](Cc2c[nH]c4ccccc24)NC(=O)[C@H](CCCCN)NC(=O)[C@H](Cc2cnc[nH]2)NC(=O)[C@H](CCCCN)NC(=O)[C@H](CCCNC(=N)N)NC(=O)[C@H](CO)NC3=O)NC(=O)[C@H](CCCCN)NC(=O)[C@H](CC(=O)O)NC(=O)[C@H](CC(N)=O)NC(=O)[C@H](CC(=O)O)NC(=O)[C@@H]2CCCN2C1=O` (H-DCLGFMRKCIPDNDKCCRPNLVCSRKHKWCKYVF-NH2; disulfide 2-17, 9-23, 16-30), for which the IC50 in assay [1] is 0.04 µM; in assay [2], above 5 µM.

The values above are taken from ChEMBL document CHEMBL3797186, “Single Residue Substitutions That Confer Voltage-Gated Sodium Ion Channel Subtype Selectivity in the NaV1.7 Inhibitory Peptide GpTx-1” (J Med Chem, 2016).
